Results as given in ChEMBL document CHEMBL4613292, “5,6-Dihydroxypyrimidine Scaffold to Target HIV-1 Nucleocapsid Protein” (ACS Med Chem Lett, 2020).

System: not listed separately
Test: Oral bioavailability in C57BL/6 mouse at 5 mg/kg administered as single dose measured up to 24 hrs by LC-MS/MS analysis
Type: ADME, organism-based
Conditions: in vivo
How it was run: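 C57BL/6 mice were dosed 5 mg/kg orally, with a 2 mg/kg iv reference arm. Plasma was sampled at eight time points up to 24 h.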

SMILES	bioavailability [%]
C[C@@H](NC(=O)c1nc(-c2cc(Cl)ccn2)nc(O)c1O)C1CCCCC1	40

System: not listed separately
Test: (§1) Selectivity index, ratio of CC50 for human HeLa cells assessed as reduction in cell viability to EC50 for wild-type HIV1 NL4-3 infected in human TZM-bl cells infected with supernatants from virus-infected human MT2 cells treated with compound for 48 to 72 hrs assessed as reduction in viral replication after 2 days by bright Glo-luciferase reporter gene assay based BiCycle assay
Type: toxicity
Conditions: read-out: Ratio CC50/EC50
How it was run: (§2)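 Selectivity index is CC50 from the respective cytotoxicity assay (HeLa or PBMC) divided by EC50 from the two-round MT-2/TZM-bl NL4-3 assay.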

SMILES	selectivity ratio
C[C@@H](NC(=O)c1nc(-c2cc(Cl)ccn2)nc(O)c1O)C1CCCCC1	30

System: not listed separately
Test: Half life in human plasma at 3 uM by LC-MS/MS analysis
Type: ADME, cell-free
Conditions: not given

SMILES	half-life at 3 µM [h]
C[C@@H](NC(=O)c1nc(-c2cc(Cl)ccn2)nc(O)c1O)C1CCCCC1	> 6

System: Human immunodeficiency virus 1
Test: Antiviral activity against INI-resistant HIV1 11845
Type: functional, organism-based
Conditions: Human immunodeficiency virus 1, 11845

SMILES	EC50 [nM]
C[C@@H](NC(=O)c1nc(-c2cc(Cl)ccn2)nc(O)c1O)C1CCCCC1	70

Biological target: Voltage-gated inwardly rectifying potassium channel KCNH2 (Homo sapiens, UniProt Q12809)
Test: Displacement of Tracer Red from human ERG measured after 4 hrs by fluorescence polarization assay
Conditions: not given

Sequence of Voltage-gated inwardly rectifying potassium channel KCNH2 (Q12809 whole entry): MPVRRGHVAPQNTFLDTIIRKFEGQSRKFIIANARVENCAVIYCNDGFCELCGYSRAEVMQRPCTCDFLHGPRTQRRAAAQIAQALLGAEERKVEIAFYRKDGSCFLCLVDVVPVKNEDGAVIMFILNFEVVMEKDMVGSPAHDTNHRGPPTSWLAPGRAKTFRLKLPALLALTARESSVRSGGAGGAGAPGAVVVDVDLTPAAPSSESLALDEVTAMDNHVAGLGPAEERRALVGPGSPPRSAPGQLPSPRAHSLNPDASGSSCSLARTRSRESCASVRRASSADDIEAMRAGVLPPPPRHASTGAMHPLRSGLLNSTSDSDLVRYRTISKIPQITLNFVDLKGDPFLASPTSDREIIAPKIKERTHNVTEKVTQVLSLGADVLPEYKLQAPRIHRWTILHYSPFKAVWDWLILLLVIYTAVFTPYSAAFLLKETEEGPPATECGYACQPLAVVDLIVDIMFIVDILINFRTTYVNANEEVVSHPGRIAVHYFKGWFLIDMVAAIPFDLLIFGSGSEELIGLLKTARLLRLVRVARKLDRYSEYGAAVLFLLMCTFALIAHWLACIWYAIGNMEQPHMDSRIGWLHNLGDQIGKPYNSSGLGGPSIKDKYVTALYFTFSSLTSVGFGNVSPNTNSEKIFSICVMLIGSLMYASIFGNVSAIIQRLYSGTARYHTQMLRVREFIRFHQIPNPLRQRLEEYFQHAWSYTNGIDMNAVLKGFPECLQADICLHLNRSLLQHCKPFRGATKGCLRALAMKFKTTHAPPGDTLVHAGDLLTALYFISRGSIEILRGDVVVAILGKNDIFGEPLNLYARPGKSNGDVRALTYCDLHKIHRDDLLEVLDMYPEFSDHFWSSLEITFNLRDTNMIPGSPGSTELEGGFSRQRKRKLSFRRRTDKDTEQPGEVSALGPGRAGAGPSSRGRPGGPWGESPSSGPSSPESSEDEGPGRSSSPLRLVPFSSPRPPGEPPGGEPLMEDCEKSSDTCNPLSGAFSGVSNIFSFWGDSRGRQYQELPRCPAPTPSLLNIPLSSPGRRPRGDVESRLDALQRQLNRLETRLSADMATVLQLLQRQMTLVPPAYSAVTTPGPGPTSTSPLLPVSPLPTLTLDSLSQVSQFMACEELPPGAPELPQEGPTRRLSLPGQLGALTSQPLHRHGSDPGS

SMILES	IC50 [nM]
C[C@@H](NC(=O)c1nc(-c2cc(Cl)ccn2)nc(O)c1O)C1CCCCC1	> 30000

System: Human immunodeficiency virus 1
Test: (§3) Ratio of IC50 for NRTI-resistant HIV1 7401 Nucleocapsid protein (11 to 55 residues) using Alexa488-5'-cTAR-3'-Dabcyl oligonucleotide as substrate to IC50 for HIV1 Nucleocapsid protein (11 to 55 residues) assessed as reduction in NC-induced cTAR DNA destabilization by measuring intrinsic fluorescence using Alexa488-5'-cTAR-3'-Dabcyl oligonucleotide as substrate at 20 degree C incubated for 15 mins by fluorescence assay
Conditions: not given

SMILES	Ratio IC50
C[C@@H](NC(=O)c1nc(-c2cc(Cl)ccn2)nc(O)c1O)C1CCCCC1	0.1

System: Human immunodeficiency virus 1
Test: as §3, with “NNRTI-resistant” for “NRTI-resistant”, “12231” for “7401”
Conditions: not given

SMILES	Ratio IC50
C[C@@H](NC(=O)c1nc(-c2cc(Cl)ccn2)nc(O)c1O)C1CCCCC1	0.8

System: not listed separately
Test: Half life in mouse plasma at 3 uM by LC-MS/MS analysis
Type: ADME, cell-free
Conditions: not given

SMILES	half-life at 3 µM [h]
C[C@@H](NC(=O)c1nc(-c2cc(Cl)ccn2)nc(O)c1O)C1CCCCC1	> 6

System: Human immunodeficiency virus 1
Test: as §3, with “PI-resistant” for “NRTI-resistant”, “11808” for “7401”
Conditions: not given

SMILES	Ratio IC50
C[C@@H](NC(=O)c1nc(-c2cc(Cl)ccn2)nc(O)c1O)C1CCCCC1	0.2

Biological target: Cytochrome P450 2D6 (Homo sapiens, UniProt P10635)
Test: Inhibition of human microsomal CYP2D6 expressed in baculovirus infected insect cells using luciferin-ME as substrate preincubated with enzyme/substrate mixture for 30 mins followed by further incubation with NADPH for 30 mins by CYP450 luciferase Glo assay
Type: ADME
Conditions: not given

Sequence of Cytochrome P450 2D6 (P10635 whole entry): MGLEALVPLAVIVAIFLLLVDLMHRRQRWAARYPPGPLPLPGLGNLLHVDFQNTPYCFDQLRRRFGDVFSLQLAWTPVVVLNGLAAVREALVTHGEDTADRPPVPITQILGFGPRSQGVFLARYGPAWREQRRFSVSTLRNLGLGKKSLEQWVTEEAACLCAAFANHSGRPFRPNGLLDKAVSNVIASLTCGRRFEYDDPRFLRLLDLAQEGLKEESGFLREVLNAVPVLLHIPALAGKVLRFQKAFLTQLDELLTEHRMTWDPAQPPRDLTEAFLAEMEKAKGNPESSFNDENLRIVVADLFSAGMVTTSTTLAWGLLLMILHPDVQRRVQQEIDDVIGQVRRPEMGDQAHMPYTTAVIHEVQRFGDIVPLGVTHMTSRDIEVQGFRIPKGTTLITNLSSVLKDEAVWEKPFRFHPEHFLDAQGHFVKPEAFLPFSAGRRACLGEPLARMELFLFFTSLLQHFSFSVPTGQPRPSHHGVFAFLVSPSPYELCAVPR

SMILES	IC50 [nM]
C[C@@H](NC(=O)c1nc(-c2cc(Cl)ccn2)nc(O)c1O)C1CCCCC1	> 30000

System: not listed separately
Test: Inhibition of HIV1 Nucleocapsid protein (11 to 55 residues) assessed as reduction in NC-induced cTAR DNA destabilization by measuring intrinsic fluorescence using Alexa488-5'-cTAR-3'-Dabcyl oligonucleotide as substrate at 20 degree C incubated for 15 mins by fluorescence assay
Design: species or system Human immunodeficiency virus 1
Conditions: read-out: IC50
How it was run: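 Fluorescence NC-inhibition assay following destabilisation of cTAR DNA, the complement of the HIV-1 transactivation response element, dual-labelled with Alexa488 dye and Dabcyl quencher. NC protein at 1 μM, so the lowest measurable IC50 is 0.5 μM.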

SMILES	IC50 [nM]
C[C@@H](NC(=O)c1nc(-c2cc(Cl)ccn2)nc(O)c1O)C1CCCCC1	2000

System: Human immunodeficiency virus 1
Test: Antiviral activity against NNRTI-resistant HIV1 12231
Type: functional, organism-based
Conditions: Human immunodeficiency virus 1, 12231

SMILES	EC50 [nM]
C[C@@H](NC(=O)c1nc(-c2cc(Cl)ccn2)nc(O)c1O)C1CCCCC1	80

System: Human immunodeficiency virus 1
Test: Antiviral activity against PI-resistant HIV1 11808
Type: functional, organism-based
Conditions: Human immunodeficiency virus 1, 11808

SMILES	EC50 [nM]
C[C@@H](NC(=O)c1nc(-c2cc(Cl)ccn2)nc(O)c1O)C1CCCCC1	20

System: not listed separately
Test: Half life in human hepatocytes at 3 uM by LC-MS/MS analysis
Type: ADME, cell-based, Hepatocyte
Conditions: not given

SMILES	half-life at 3 µM [h]
C[C@@H](NC(=O)c1nc(-c2cc(Cl)ccn2)nc(O)c1O)C1CCCCC1	> 4

Biological target: T1, Cytochrome P450 1A2 (Homo sapiens, UniProt P05177)
T1 sequence (P05177 whole entry): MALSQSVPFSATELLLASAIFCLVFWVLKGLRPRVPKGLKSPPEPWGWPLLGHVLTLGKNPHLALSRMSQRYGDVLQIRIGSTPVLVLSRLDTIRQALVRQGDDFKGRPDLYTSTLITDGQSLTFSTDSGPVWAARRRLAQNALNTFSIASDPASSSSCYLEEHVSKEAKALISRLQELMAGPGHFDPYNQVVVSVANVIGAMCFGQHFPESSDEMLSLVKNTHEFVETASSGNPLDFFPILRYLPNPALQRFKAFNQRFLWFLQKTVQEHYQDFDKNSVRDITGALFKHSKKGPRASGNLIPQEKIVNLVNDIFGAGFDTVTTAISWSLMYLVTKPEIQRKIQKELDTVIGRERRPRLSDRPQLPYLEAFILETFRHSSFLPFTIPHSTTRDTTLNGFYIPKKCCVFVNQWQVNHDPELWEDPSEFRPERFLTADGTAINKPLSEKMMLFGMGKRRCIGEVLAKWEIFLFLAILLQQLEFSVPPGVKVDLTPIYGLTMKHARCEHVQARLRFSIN
Test: Inhibition of human microsomal CYP1A2 expressed in baculovirus infected insect cells using luciferin-1A2 as substrate preincubated with enzyme-substrate mixture for 30 mins followed by further incubation with NADPH for 30 mins by CYP450 luciferase Glo assay
Type: ADME
Conditions: not given

SMILES	IC50 [nM]
C[C@@H](NC(=O)c1nc(-c2cc(Cl)ccn2)nc(O)c1O)C1CCCCC1	> 30000

System: Human immunodeficiency virus 1
Test: as §3, with “INI-resistant” for “NRTI-resistant”, “11845” for “7401”
Conditions: not given

SMILES	Ratio IC50
C[C@@H](NC(=O)c1nc(-c2cc(Cl)ccn2)nc(O)c1O)C1CCCCC1	0.7

System: not listed separately
Test: Volume of distribution at steady state in C57BL/6 mouse at 2 mg/kg, iv or 5 mg/kg, po administered as single dose measured up to 24 hrs by LC-MS/MS analysis
Type: ADME, organism-based
Conditions: in vivo, read-out: Vdss

SMILES	Vd [L/kg]
C[C@@H](NC(=O)c1nc(-c2cc(Cl)ccn2)nc(O)c1O)C1CCCCC1	1.2

System: not listed separately
Test: Cytotoxicity against phytohemagglutinin and interleukin-2-stimulated human PBMC cells assessed as reduction in cell viability measured after 7 days by MTS assay
Type: cell-based
Conditions: not given

SMILES	CC50 at 168 h [nM]
C[C@@H](NC(=O)c1nc(-c2cc(Cl)ccn2)nc(O)c1O)C1CCCCC1	2500

System: not listed separately
Test: Half life in mouse hepatocytes at 3 uM by LC-MS/MS analysis
Type: ADME, cell-based, Hepatocyte
Conditions: not given

SMILES	half-life at 3 µM [h]
C[C@@H](NC(=O)c1nc(-c2cc(Cl)ccn2)nc(O)c1O)C1CCCCC1	1.7

System: Human immunodeficiency virus 1
Test: Antiviral activity against NRTI-resistant HIV1 7401
Type: functional, organism-based
Conditions: Human immunodeficiency virus 1, 7401

SMILES	EC50 [nM]
C[C@@H](NC(=O)c1nc(-c2cc(Cl)ccn2)nc(O)c1O)C1CCCCC1	10

System: not listed separately
Test: Selectivity index, ratio of CC50 for human PBMC cells stimulated with phytohemagglutinin and interleukin-2 assessed as reduction in cell viability measured after 7 days by MTS assay to EC50 for wild-type HIV1 NL4-3 infected in human TZM-bl cells infected with supernatants from virus-infected human MT2 cells treated with compound for 48 to 72 hrs assessed as reduction in viral replication after 2 days by bright Glo-luciferase reporter gene assay based BiCycle assay
Type: toxicity
Conditions: read-out: Ratio CC50/EC50
How it was run: as §2

SMILES	selectivity ratio at 7 days
C[C@@H](NC(=O)c1nc(-c2cc(Cl)ccn2)nc(O)c1O)C1CCCCC1	25

System: not listed separately
Test: Clearance in C57BL/6 mouse at 2 mg/kg, iv or 5 mg/kg, po administered as single dose measured up to 24 hrs by LC-MS/MS analysis
Type: ADME, organism-based
Conditions: in vivo

SMILES	clearance [mL/min/kg]
C[C@@H](NC(=O)c1nc(-c2cc(Cl)ccn2)nc(O)c1O)C1CCCCC1	37.1

Biological target: Cytochrome P450 3A4 (Homo sapiens, UniProt P08684)
Test: Inhibition of human microsomal CYP3A4 expressed in baculovirus infected insect cells using luciferin-IPA as substrate preincubated with enzyme/substrate mixture for 30 mins followed by further incubation with NADPH for 30 mins by CYP450 luciferase Glo assay
Type: ADME
Conditions: not given

Sequence of Cytochrome P450 3A4 (P08684 whole entry): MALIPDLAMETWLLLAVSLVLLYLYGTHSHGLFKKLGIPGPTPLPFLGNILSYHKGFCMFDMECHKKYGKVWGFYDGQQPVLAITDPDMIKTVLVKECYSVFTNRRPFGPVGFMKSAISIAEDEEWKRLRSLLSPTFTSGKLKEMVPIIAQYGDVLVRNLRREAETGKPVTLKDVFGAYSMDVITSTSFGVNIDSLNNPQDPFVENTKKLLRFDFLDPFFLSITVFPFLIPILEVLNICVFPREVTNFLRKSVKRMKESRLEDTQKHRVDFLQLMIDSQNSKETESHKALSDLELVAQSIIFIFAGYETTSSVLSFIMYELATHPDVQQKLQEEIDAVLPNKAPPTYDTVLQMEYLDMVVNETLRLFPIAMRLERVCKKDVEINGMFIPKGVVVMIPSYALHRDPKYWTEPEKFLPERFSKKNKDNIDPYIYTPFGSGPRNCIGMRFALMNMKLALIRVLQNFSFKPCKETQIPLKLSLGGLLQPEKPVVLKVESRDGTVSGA

SMILES	IC50 [nM]
C[C@@H](NC(=O)c1nc(-c2cc(Cl)ccn2)nc(O)c1O)C1CCCCC1	> 30000

System: not listed separately
Test: Half life in C57BL/6 mouse at 2 mg/kg, iv or 5 mg/kg, po administered as single dose measured up to 24 hrs by LC-MS/MS analysis
Type: ADME, organism-based
Conditions: in vivo

SMILES	half-life [h]
C[C@@H](NC(=O)c1nc(-c2cc(Cl)ccn2)nc(O)c1O)C1CCCCC1	3.1

System: not listed separately
Test: Cytotoxicity against human HeLa cells assessed as reduction in cell viability
Type: cell-based
Conditions: not given

SMILES	CC50 [nM]
C[C@@H](NC(=O)c1nc(-c2cc(Cl)ccn2)nc(O)c1O)C1CCCCC1	3000

System: Human immunodeficiency virus 1
Test: as §1, with “Antiviral activity against” for “Selectivity index, ratio of CC50 for human HeLa cells assessed as reduction in cell viability to EC50 for”
Type: functional, organism-based
Conditions: Human immunodeficiency virus 1, NL4-3, TZM
How it was run: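 Two-round cell assay over the full replication cycle: MT-2 T cells are infected with wild-type reference strain NL4-3 in the first round, and reporter TZM-bl cells are infected in the second round. Values are given as mean ± deviation.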

SMILES	EC50 [nM]
C[C@@H](NC(=O)c1nc(-c2cc(Cl)ccn2)nc(O)c1O)C1CCCCC1	100
